Measured values reported in ChEMBL document CHEMBL1125316, “New hydroxyethylamine HIV protease inhibitors that suppress viral replication” (J Med Chem, 1992).
In brackets after ≈: the same amount, converted by molar mass. Activity calls are given as the source filed them. The rule behind the calls is not given here. Starred links: 1 amine or outer side, 2 acyl side, 3 side chain; linkers in the order of their positions; H or OH if unused. Non-standard residues stand in square brackets, D forms with d. Residues, ends and D or L forms follow the SMILES beside them. ξ: configuration not given here. *: point of attachment. Pheψ(R-CH(OH)CH2N)Pro = O=C([C@@H]1CCCN1C[C@@H](O)[C@H](Cc1ccccc1)N[*:1])[*:2]; Pheψ(R-CHOHCH2N)ξPro = O=C(C1CCCN1C[C@@H](O)[C@H](Cc1ccccc1)N[*:1])[*:2]; Phe(3-Ph) = N[C@@H](Cc1cccc(-c2ccccc2)c1)C(=O)O; Bip = N[C@@H](Cc1ccc(-c2ccccc2)cc1)C(=O)O; 2Nal = N[C@@H](Cc1ccc2ccccc2c1)C(=O)O; hPhe = N[C@@H](CCc1ccccc1)C(=O)O; Boc = CC(C)(C)OC(=O)*

Legend:
[1] = target: Human immunodeficiency virus type 1 protease (Human immunodeficiency virus 1, UniProt Q72874); experiment: Binding affinity to HIV protease
In short: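 Continuous fluorometric assay of HIV protease (6.2 nM enzyme) at pH 6.4 with substrate AntThrIleNlePhe(p-NO2)GlnArgNH2. Ki derived assuming pure competitive tight-binding inhibition, by nonlinear least-squares fit to Morrison's tight-binding equation.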

CCRF-CEM [2] = experiment: Compound was evaluated for the inhibition of HIV infected CEM cells.; format: functional, Homo sapiens
In short: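 CEM (CD4+ lymphocyte line) cultures infected with HTLV-IIIb at MOI 0.1. Compound added 1 h before inoculation; peptides re-dosed days 2 and 5 post-infection. Virus-induced CPE quantitated at day 7 by formazan dye. Controls were untreated, infected and compound-only cells. EC50 for 50% CPE inhibition by linear regression. AZT positive control.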

[3] = system: Simian immunodeficiency virus; experiment: Compound was evaluated for the inhibition of SIV induced syncytia formation; format: functional, organism-based
In short: (§1)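 CEM×174 cells pretreated 30 min with serial 2-fold inhibitor dilutions, then infected with cell-free SIVmac251. Fresh inhibitor added at 48 h. CPE scored as multinucleated giant cell appearance after 7-day incubation. IC50 is the concentration giving 50% CPE inhibition versus infected controls. AZT positive control.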

CCRF-CEM [4] = experiment: Compound was evaluated at highest concentration (>10 uM) for the inhibition of HIV infected CEM cells; NA = not active; format: functional, cell-based; conditions: Homo sapiens
In short: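 CEM (CD4+ lymphocyte) cells infected with HTLV-IIIb at MOI 0.1; compound added 1 h before inoculation, with extra doses on days 2 and 5 for metabolically unstable compounds such as peptides. Virus-induced CPE read at day 7 by formazan dye.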

[5] = system: Simian immunodeficiency virus; experiment: Compound was evaluated at highest concentration (>10 syncytia formation; NA = not active; format: functional, organism-based; in short: as §1

SMILES	Ki [1] [nM]	also measured
CC[C@H](C)[C@H](NC(=O)C1CCCN1C[C@@H](O)[C@H](Cc1ccccc1)NC(=O)[C@H](CC(N)=O)NC(=O)[C@H](CC(C)C)NC(=O)[C@H](CO)NC(C)=O)C(=O)N[C@@H](Cc1c[nH]c2ccccc12)C(=O)OC (stereo partly drawn) (Ac-SLN[Pheψ(R-CHOHCH2N)ξPro]IW-OMe)	3.6	–
CC[C@H](C)[C@H](NC(=O)C1CCCN1C[C@@H](O)[C@H](Cc1ccccc1)NC(=O)[C@H](CC(N)=O)NC(=O)OCc1ccccc1)C(=O)NCCc1ccccn1 (stereo partly drawn)	71	–
CC[C@H](C)[C@H](NC(=O)C1CCCN1C[C@@H](O)[C@H](Cc1ccccc1)NC(=O)[C@H](CC(N)=O)NC(=O)[C@H](CC(C)C)NC(=O)[C@H](CO)NC(C)=O)C(=O)N[C@@H](Cc1ccc2ccccc2c1)C(=O)OC (stereo partly drawn) (Ac-SLN[Pheψ(R-CHOHCH2N)ξPro]I[2Nal]-OMe)	5.1	–
CC[C@H](C)[C@H](NC(=O)C1CCCN1C[C@@H](O)[C@H](Cc1ccccc1)NC(=O)[C@H](CC(N)=O)NC(=O)[C@H](CCc1ccccc1)NC(=O)OC(C)(C)C)C(=O)N[C@H](C(=O)OC)C(C)C (stereo partly drawn) (Boc-[hPhe]N[Pheψ(R-CHOHCH2N)ξPro]IV-OMe)	20	–
CC[C@H](C)[C@H](NC(=O)C1CCCN1C[C@@H](O)[C@H](Cc1ccccc1)NC(=O)[C@H](CC(N)=O)NC(=O)c1ccc2ccccc2n1)C(=O)N[C@@H](Cc1ccc2ccccc2c1)C(=O)OC (stereo partly drawn)	0.5	–
CC[C@H](C)[C@H](NC(=O)C1CCCN1C[C@@H](O)[C@H](Cc1ccccc1)NC(=O)[C@H](CC(N)=O)NC(=O)OCc1ccccc1)C(=O)N[C@@H](Cc1ccccc1)C(=O)NC (stereo partly drawn)	1.5	EC50 (CCRF-CEM [2]): 0.3 µg/mL (≈ 0.375 µM); IC50 [3]: 4 µM
CC[C@H](C)[C@H](NC(=O)C1CCCN1C[C@@H](O)[C@H](Cc1ccccc1)NC(=O)[C@H](CC(N)=O)NC(=O)[C@H](CC(C)C)NC(=O)[C@H](CO)NC(C)=O)C(=O)N[C@H](C(=O)OC)C(C)C (stereo partly drawn) (Ac-SLN[Pheψ(R-CHOHCH2N)ξPro]IV-OMe)	0.6	Inhibition (CCRF-CEM [4]): inactive; IC50 [5]: Not Active
CC[C@H](C)[C@H](NC(=O)C1CCCN1C[C@@H](O)[C@H](Cc1ccccc1)NC(=O)[C@H](CC(N)=O)NC(=O)[C@H](Cc1cccc(-c2ccccc2)c1)NC(=O)OC(C)(C)C)C(=O)N[C@H](C(=O)OC)C(C)C (stereo partly drawn) (Boc-[Phe(3-Ph)]N[Pheψ(R-CHOHCH2N)ξPro]IV-OMe)	6.8	–
CC[C@H](C)[C@H](NC(=O)C1CCCN1C[C@@H](O)[C@H](Cc1ccccc1)NC(=O)[C@H](CC(N)=O)NC(=O)[C@H](Cc1ccc2ccccc2c1)NC(=O)OC(C)(C)C)C(=O)N[C@H](C(=O)OC)C(C)C (stereo partly drawn) (Boc-[2Nal]N[Pheψ(R-CHOHCH2N)ξPro]IV-OMe)	7.8	–
CC[C@H](C)[C@H](NC(=O)C1CCCN1C[C@@H](O)[C@H](Cc1ccccc1)NC(=O)[C@H](CC(N)=O)NC(=O)[C@H](Cc1c(I)cc(O)cc1I)NC(=O)OC(C)(C)C)C(=O)N[C@H](C(=O)OC)C(C)C (stereo partly drawn)	131	–
CC[C@H](C)[C@H](NC(=O)[C@@H]1CCCN1C[C@@H](O)[C@H](Cc1ccccc1)NC(=O)[C@H](CC(N)=O)NC(=O)OCc1ccccc1)C(=O)N[C@@H](Cc1ccccc1)C(=O)OC	1	EC50 (CCRF-CEM [2]): 0.31 µg/mL (≈ 0.387 µM); IC50 [3]: 4 µM
CC[C@H](C)[C@H](NC(=O)C1CCCN1C[C@@H](O)[C@H](Cc1ccccc1)NC(=O)[C@H](CC(N)=O)NC(=O)OCc1ccccc1)C(=O)N[C@@H](Cc1ccc2ccccc2c1)C(=O)OC (stereo partly drawn)	1.9	–
CC[C@H](C)[C@H](NC(=O)C1CCCN1C[C@@H](O)[C@H](Cc1ccccc1)NC(=O)[C@H](CC(N)=O)NC(=O)c1ccc2ccccc2n1)C(=O)N[C@H](C(=O)OC)C(C)C (stereo partly drawn)	2.5	–
CC[C@H](C)[C@H](NC(=O)C1CCCN1C[C@@H](O)[C@H](Cc1ccccc1)NC(=O)[C@H](CC(N)=O)NC(=O)[C@H](Cc1ccc(-c2ccccc2)cc1)NC(=O)OC(C)(C)C)C(=O)N[C@H](C(=O)OC)C(C)C (stereo partly drawn) (Boc-[Bip]N[Pheψ(R-CHOHCH2N)ξPro]IV-OMe)	14	–
CC[C@H](C)[C@H](NC(=O)C1CCCN1C[C@@H](O)[C@H](Cc1ccccc1)NC(=O)[C@H](CC(N)=O)NC(=O)[C@H](CC(C)C)NC(=O)[C@H](CO)NC(C)=O)C(=O)N[C@@H](CCc1ccccc1)C(=O)OC (stereo partly drawn) (Ac-SLN[Pheψ(R-CHOHCH2N)ξPro]I[hPhe]-OMe)	1.26	–
CC[C@H](C)[C@H](NC(=O)C1CCCN1C[C@@H](O)[C@H](Cc1ccccc1)NC(=O)[C@H](CC(N)=O)NC(=O)c1ccc2ccccc2n1)C(=O)N[C@@H](Cc1ccccc1)C(=O)OC (stereo partly drawn)	0.4	–
CC[C@H](C)[C@H](NC(=O)C1CCCN1C[C@@H](O)[C@H](Cc1ccccc1)NC(=O)[C@H](CC(N)=O)NC(=O)OCc1ccccc1)C(=O)N[C@@H](Cc1ccccc1)C(=O)OC (stereo partly drawn)	1.7	EC50 (CCRF-CEM [2]): 0.6 µg/mL (≈ 0.749 µM); IC50 [3]: 8 µM
CC[C@H](C)[C@H](NC(=O)C1CCCN1C[C@@H](O)[C@H](Cc1ccccc1)NC(=O)[C@H](CC(N)=O)NC(=O)[C@H](CC(C)C)NC(=O)[C@H](CO)NC(C)=O)C(=O)N[C@@H](Cc1ccccc1)C(=O)OC (stereo partly drawn) (Ac-SLN[Pheψ(R-CHOHCH2N)ξPro]IF-OMe)	0.67	–
CC[C@H](C)[C@H](NC(=O)C1CCCN1C[C@@H](O)[C@H](Cc1ccccc1)NC(=O)[C@H](CC(N)=O)NC(=O)OCc1ccccc1)C(=O)N[C@H](C(=O)OC)C(C)C (stereo partly drawn)	9.7	–
CC[C@H](C)[C@H](NC(=O)C1CCCN1C[C@@H](O)[C@H](Cc1ccccc1)NC(=O)[C@H](CC(N)=O)NC(=O)[C@H](CC(C)C)NC(=O)OC(C)(C)C)C(=O)N[C@H](C(=O)OC)C(C)C (stereo partly drawn) (Boc-LN[Pheψ(R-CHOHCH2N)ξPro]IV-OMe)	66	–
CC[C@H](C)[C@H](NC(=O)[C@@H]1CCCN1C[C@@H](O)[C@H](Cc1ccccc1)NC(=O)[C@H](CC(N)=O)NC(=O)c1ccc2ccccc2n1)C(=O)N[C@@H](Cc1ccccc1)C(=O)OC	0.1	–
CC[C@H](C)[C@H](NC(=O)C1CCCN1C[C@@H](O)[C@H](Cc1ccccc1)NC(=O)[C@H](CC(N)=O)NC(=O)c1ccc2ccccc2n1)C(=O)N[C@@H](Cc1ccccc1)C(=O)NC (stereo partly drawn)	0.8	EC50 (CCRF-CEM [2]): 0.13 µg/mL (≈ 0.158 µM); IC50 [3]: 4 µM
CC[C@H](C)[C@H](NC(=O)C1CCCN1C[C@@H](O)[C@H](Cc1ccccc1)NC(=O)[C@H](CC(N)=O)NC(=O)OC(C)(C)C)C(=O)N[C@H](C(=O)OC)C(C)C (stereo partly drawn)	440	–
CC[C@H](C)[C@H](NC(=O)[C@@H]1CCCN1C[C@@H](O)[C@H](Cc1ccccc1)NC(=O)[C@H](CC(N)=O)NC(=O)[C@H](CC(C)C)NC(=O)[C@H](CO)NC(C)=O)C(=O)N[C@H](C(=O)OC)C(C)C (Ac-SLN[Pheψ(R-CH(OH)CH2N)Pro]IV-OMe)	0.24	–
CC[C@H](C)[C@H](NC(=O)C1CCCN1C[C@@H](O)[C@H](Cc1ccccc1)NC(=O)[C@H](CC(N)=O)NC(=O)[C@H](CC(C)C)NC(C)=O)C(=O)N[C@H](C(=O)OC)C(C)C (stereo partly drawn) (Ac-LN[Pheψ(R-CHOHCH2N)ξPro]IV-OMe)	4	–
CC[C@H](C)[C@H](NC(=O)C1CCCN1C[C@@H](O)[C@H](Cc1ccccc1)NC(=O)[C@H](CC(N)=O)NC(=O)c1ccc2ccccc2n1)C(=O)NCCc1ccccn1 (stereo partly drawn)	13	EC50 (CCRF-CEM [2]): 0.19 µg/mL (≈ 0.248 µM); IC50 [3]: 4 µM
